One block for each compound: values may come before it. Active and inactive are the calls of the source. The rule behind the calls is not given here.
Key:
[1] = test system: K562; test: Cytotoxicity against human K562 cells after 48 hrs by MTT assay; format: functional, cell-based; conditions: K562, 48 h
Method in brief: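 K562 cells in DMEM with 10% FBS, 37 °C, 5% CO2. Seeded at 7×10^5 cells/mL and held 12 h. Compounds in DMSO, diluted to final 0.01–50 µM (final DMSO below 1%), triplicate per concentration, 48 h. Then MTT 4 h at 37 °C, formazan dissolved in DMSO, absorbance read at 495 nm.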

[2] = test system: HepG2; test: Cytotoxicity against human HepG2 cells after 48 hrs by MTT assay; format: functional, cell-based; conditions: HepG2, 48 h
Method in brief: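 HepG-2 cells in DMEM with 10% FBS, 37 °C, 5% CO2. Seeded at 5×10^5 cells/mL for 12 h, then medium removed. Compounds in DMSO diluted to final 0.01–50 µM (DMSO below 1%), triplicate per concentration, 48 h. MTT 4 h at 37 °C, formazan taken up in DMSO, A495 read.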

[3] = target: T1, Dual specificity mitogen-activated protein kinase kinase; MEK1/2 (Homo sapiens) (UniProt P36507+Q02750); test: Inhibition of MEK in human K562 cells assessed as decrease of ERK expression after 48 hrs by Western blot analysis; format: cell-based
Method in brief: (§1)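 K562 cells treated at 0, 0.5, 2.5, 5 and 10 µM for 48 h at 37 °C. Lysed on ice 30 min in NP-40/HEPES pH 7.9 buffer with phosphatase and protease inhibitors, cleared at 12000 g. Bradford-normalized protein run on SDS–PAGE, transferred to PVDF, and probed for ERK and AKT.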

[4] = test system: K562; test: Induction of apoptosis in human K562 cells after 48 hrs by annexin V-FITC staining; format: functional, cell-based
[5] = target: Proto-oncogene tyrosine-protein kinase Src (Homo sapiens) (UniProt P12931); test: Inhibition of Src in human K562 cells assessed as decrease of ERK expression after 48 hrs by Western blot analysis; format: cell-based; method in brief: as §1
[6] = test system: K562; test: Induction of apoptosis in human K562 cells assessed as early cleavage of caspase-3 at 10 uM after 48 hrs by Western blot analysis; format: functional, cell-based
Method in brief: (§2)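 K562 cells treated 48 h at 37 °C. Lysed on ice 30 min (HEPES pH 7.9, KCl, EDTA, 0.1% NP-40, Na3VO4, NaF, protease inhibitors), then cleared at 12000 g, 4 °C. Protein measured by Bradford and equal amounts run on SDS–PAGE. Transferred to PVDF and immunoblotted for cleaved caspase-3, cleaved caspase-7 and cleaved PARP.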

[7] = test system: Calf thymus DNA; test: Binding affinity to calf thymus DNA at 10 uM by UV-vis spectrophotometric titration analysis; format: nucleic-acid assay; conditions: Bos taurus
[8] = test system: K562; test: Induction of apoptosis in human K562 cells assessed as early stage apoptotic cells at 10 uM after 48 hrs by annexin V-FITC staining (reference value: 3.14%); format: functional
[9] = test system: K562; test: Induction of apoptosis in human K562 cells assessed as live cells at 5 uM after 48 hrs by annexin V-FITC staining (reference value: 96.49%); format: functional
[10] = target: Proto-oncogene tyrosine-protein kinase Src (Homo sapiens) (UniProt P12931); test: Inhibition of Src (unknown origin) at 10 uM after 15 mins by luminescence assay
Method in brief: (§3)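 Contract-run kinase assay. Enzyme, substrate, ATP and compound (10 µM, in 2.5% DMSO) mixed in pH 7.0 buffer: 50 mM HEPES/NaOH, 0.02% NaN3, 0.01% BSA, orthovanadate, 5 mM MgCl2, 1 mM DTT. Incubated 15 min at room temperature. Detection with streptavidin-XL665 plus TK antibody europium cryptate in KF/EDTA buffer. […]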

[11] = test system: K562; test: Induction of apoptosis in human K562 cells assessed as late stage apoptotic cells at 5 uM after 48 hrs by annexin V-FITC staining (reference value: 0.23%); format: functional
[12] = test system: K562; test: Induction of apoptosis in human K562 cells assessed as live cells at 0.5 uM after 48 hrs by annexin V-FITC staining (reference value: 96.49%); format: functional
[13] = test system: K562; test: Induction of apoptosis in human K562 cells assessed as necrotic cells at 10 uM after 48 hrs by annexin V-FITC staining (reference value: 0.15%); format: functional
[14] = test system: K562; test: Induction of apoptosis in human K562 cells assessed as early cleavage of caspase-7 at 10 uM after 48 hrs by Western blot analysis; format: functional, cell-based; method in brief: as §2
[15] = test system: K562; test: Induction of apoptosis in human K562 cells assessed as necrotic cells at 0.5 uM after 48 hrs by annexin V-FITC staining (reference value: 0.15%); format: functional
[16] = test system: K562; test: Induction of apoptosis in human K562 cells assessed as early cleavage of PARP at 10 uM after 48 hrs by Western blot analysis; format: functional, cell-based; method in brief: as §2
[17] = test system: K562; test: Induction of apoptosis in human K562 cells assessed as necrotic cells at 5 uM after 48 hrs by annexin V-FITC staining (reference value: 0.15%); format: functional
[18] = organism: Homo sapiens; test: Inhibition of PI3K (unknown origin) at 10 uM after 15 mins by luminescence assay
[19] = test system: K562; test: Induction of apoptosis in human K562 cells assessed as late stage apoptotic cells at 10 uM after 48 hrs by annexin V-FITC staining (reference value: 0.23%); format: functional
[20] = target: T1, Dual specificity mitogen-activated protein kinase kinase; MEK1/2 (Homo sapiens); test: Inhibition of MEK in human K562 cells assessed as decrease of AKT expression after 48 hrs by Western blot analysis; format: cell-based; method in brief: as §1
[21] = target: Proto-oncogene tyrosine-protein kinase Src (Homo sapiens) (UniProt P12931); test: Inhibition of Src in human K562 cells assessed as decrease of AKT expression after 48 hrs by Western blot analysis; format: cell-based; method in brief: as §1
[22] = test system: K562; test: Induction of apoptosis in human K562 cells assessed as early stage apoptotic cells at 0.5 uM after 48 hrs by annexin V-FITC staining (reference value: 3.14%); format: functional
[23] = test system: K562; test: Inhibition of PI3K in human K562 cells assessed as decrease of AKT expression after 48 hrs by Western blot analysis; format: cell-based; method in brief: as §1
[24] = test system: K562; test: Inhibition of PI3K in human K562 cells assessed as decrease of ERK expression after 48 hrs by Western blot analysis; format: cell-based; method in brief: as §1
[25] = test system: K562; test: Induction of apoptosis in human K562 cells assessed as live cells at 10 uM after 48 hrs by annexin V-FITC staining (reference value: 96.49%); format: functional
[26] = target: T1, Dual specificity mitogen-activated protein kinase kinase; MEK1/2 (Homo sapiens); test: Inhibition of MEK (unknown origin) at 10 uM after 15 mins by luminescence assay; method in brief: as §3
[27] = test system: K562; test: Induction of apoptosis in human K562 cells assessed as early stage apoptotic cells at 5 uM after 48 hrs by annexin V-FITC staining (reference value: 3.14%); format: functional
[28] = test system: K562; test: Induction of apoptosis in human K562 cells assessed as late stage apoptotic cells at 0.5 uM after 48 hrs by annexin V-FITC staining (reference value: 0.23%); format: functional

Proto-oncogene tyrosine-protein kinase Src (Homo sapiens), sequence (P12931 2-536 limits assumed): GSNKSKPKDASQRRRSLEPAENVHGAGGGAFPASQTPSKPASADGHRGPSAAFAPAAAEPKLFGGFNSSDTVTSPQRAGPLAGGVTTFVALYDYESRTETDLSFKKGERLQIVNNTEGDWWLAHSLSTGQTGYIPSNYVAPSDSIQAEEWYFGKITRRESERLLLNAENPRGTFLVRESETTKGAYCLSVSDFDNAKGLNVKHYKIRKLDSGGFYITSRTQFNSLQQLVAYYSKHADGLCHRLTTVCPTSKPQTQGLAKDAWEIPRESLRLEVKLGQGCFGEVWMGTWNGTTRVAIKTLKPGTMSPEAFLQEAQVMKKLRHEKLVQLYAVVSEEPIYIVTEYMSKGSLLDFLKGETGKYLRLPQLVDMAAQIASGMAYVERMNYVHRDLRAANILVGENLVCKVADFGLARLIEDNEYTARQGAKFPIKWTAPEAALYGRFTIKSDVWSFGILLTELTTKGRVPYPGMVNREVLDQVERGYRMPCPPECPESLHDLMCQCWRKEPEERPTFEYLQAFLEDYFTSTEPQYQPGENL
T1 sequence (P36507 whole entry, looked up): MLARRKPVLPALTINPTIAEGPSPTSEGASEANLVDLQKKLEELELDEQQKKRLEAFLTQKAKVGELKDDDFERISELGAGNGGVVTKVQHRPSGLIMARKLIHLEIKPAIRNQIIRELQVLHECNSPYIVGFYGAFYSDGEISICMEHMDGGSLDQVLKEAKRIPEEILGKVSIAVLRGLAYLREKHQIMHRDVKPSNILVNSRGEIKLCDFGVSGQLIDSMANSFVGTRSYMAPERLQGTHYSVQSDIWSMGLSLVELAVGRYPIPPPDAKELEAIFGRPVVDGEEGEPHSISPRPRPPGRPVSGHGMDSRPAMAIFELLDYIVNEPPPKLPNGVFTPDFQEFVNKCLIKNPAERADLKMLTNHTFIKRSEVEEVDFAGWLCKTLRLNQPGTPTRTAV
T1 sequence (Q02750 whole entry, looked up): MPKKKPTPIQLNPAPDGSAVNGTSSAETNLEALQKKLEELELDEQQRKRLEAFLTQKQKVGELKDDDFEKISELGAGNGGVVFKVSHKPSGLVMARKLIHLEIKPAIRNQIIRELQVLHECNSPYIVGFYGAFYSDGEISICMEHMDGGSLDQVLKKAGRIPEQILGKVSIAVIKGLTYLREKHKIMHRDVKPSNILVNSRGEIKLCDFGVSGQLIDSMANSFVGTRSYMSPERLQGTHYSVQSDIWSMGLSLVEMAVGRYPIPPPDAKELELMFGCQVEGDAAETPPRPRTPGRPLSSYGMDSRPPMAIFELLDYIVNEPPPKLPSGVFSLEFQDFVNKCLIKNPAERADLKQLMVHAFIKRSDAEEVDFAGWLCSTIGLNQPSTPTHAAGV

SMILES: COc1cccc2c(Nc3ccc(NC(=O)Nc4ccccc4)cc3)c3ccc([N+](=O)[O-])cc3nc12
IC50 [1]: 2.58 µM
IC50 [2]: 17.6 µM

inhibition [3]: Dose-dependent effect
inhibition [5]: Dose-dependent effect
Activity [7]: 0.083 M⁻¹
inhibition [10]: 59.7%
inhibition [18]: 44.4%
inhibition [20]: Dose-dependent effect
inhibition [21]: Dose-dependent effect
inhibition [26]: 43.2%
SMILES: COc1ccc2c(Nc3ccc(NC(=O)Nc4ccccc4)cc3)c3ccccc3nc2c1
Activity [4]: Dose-dependent effect
Activity [6]: Active
Activity [8]: 54.98%
Activity [9]: 85.42%
Activity [11]: 0.23%
Activity [12]: 96.6%
Activity [13]: 0.73%
Activity [14]: Active
Activity [15]: 0.15%
Activity [16]: Active
Activity [17]: 0.3%
Activity [19]: 6.45%
IC50 [1]: 4.08 µM
Activity [22]: 6.13%
inhibition [23]: Dose-dependent effect
IC50 [2]: 9.41 µM
inhibition [24]: Dose-dependent effect
Activity [25]: 37.83%
Activity [27]: 14.05%
Activity [28]: 0.1%

SMILES: COc1ccccc1NC(=O)Nc1ccc(Nc2c3ccccc3nc3cc([N+](=O)[O-])ccc23)cc1
IC50 [1]: 4.51 µM
IC50 [2]: 19.4 µM

SMILES: O=C(Nc1ccc(Nc2c3ccccc3nc3cc([N+](=O)[O-])ccc23)cc1)Nc1cccc(C(F)(F)F)c1
IC50 [1]: 1.2 µM
IC50 [2]: > 25 µM

SMILES: COc1cccc2c(Nc3ccc(NC(=O)Nc4cccc(C(F)(F)F)c4)cc3)c3ccccc3nc12
IC50 [1]: 1.93 µM
IC50 [2]: 13.1 µM

SMILES: O=C(Nc1ccccc1)Nc1ccc(Nc2c3ccccc3nc3cc([N+](=O)[O-])ccc23)cc1
IC50 [1]: 3.3 µM
IC50 [2]: 19.8 µM

SMILES: COc1ccc(NC(=O)Nc2ccc(Nc3c4ccccc4nc4cc([N+](=O)[O-])ccc34)cc2)cc1
IC50 [1]: 7.68 µM
IC50 [2]: > 25 µM

SMILES: COc1ccc2nc3cc(Cl)ccc3c(Nc3ccc(NC(=O)Nc4ccccc4)cc3)c2c1
IC50 [1]: 3.42 µM
IC50 [2]: 9.56 µM

SMILES: COc1cccc(NC(=O)Nc2ccc(Nc3c4ccccc4nc4cc([N+](=O)[O-])ccc34)cc2)c1
IC50 [1]: 4.55 µM
IC50 [2]: 22.3 µM

SMILES: CCCCc1ccc(NC(=O)Nc2ccc(Nc3c4ccccc4nc4cc([N+](=O)[O-])ccc34)cc2)cc1
IC50 [1]: 1.23 µM
IC50 [2]: 14 µM

SMILES: Cc1cccc(NC(=O)Nc2ccc(Nc3c4ccccc4nc4cc([N+](=O)[O-])ccc34)cc2)c1
IC50 [1]: 11.6 µM
IC50 [2]: > 25 µM

SMILES: CCCc1ccc(NC(=O)Nc2ccc(Nc3c4ccccc4nc4cc([N+](=O)[O-])ccc34)cc2)cc1
IC50 [1]: 1.56 µM
IC50 [2]: 14.4 µM

SMILES: CCc1cccc(NC(=O)Nc2ccc(Nc3c4ccccc4nc4cc([N+](=O)[O-])ccc34)cc2)c1
IC50 [1]: 8.92 µM
IC50 [2]: 22.7 µM

SMILES: O=C(Nc1ccc(Nc2c3ccccc3nc3cc([N+](=O)[O-])ccc23)cc1)Nc1cccc(Cl)c1
IC50 [1]: 13.9 µM
IC50 [2]: > 25 µM

SMILES: COc1ccc2nc3cc([N+](=O)[O-])ccc3c(Nc3ccc(NC(=O)Nc4ccccc4)cc3)c2c1
IC50 [1]: 3.79 µM
IC50 [2]: > 25 µM

SMILES: COc1ccc2nc3cc(Cl)ccc3c(Nc3ccccc3OC)c2c1
IC50 [1]: 5.8 µM
IC50 [2]: > 50 µM

SMILES: O=C(Nc1ccc(Nc2c3ccccc3nc3cc([N+](=O)[O-])ccc23)cc1)Nc1cccc(F)c1
IC50 [1]: 11.1 µM
IC50 [2]: > 25 µM

SMILES: CCc1ccc(NC(=O)Nc2ccc(Nc3c4ccccc4nc4cc([N+](=O)[O-])ccc34)cc2)cc1
IC50 [1]: 1.86 µM
IC50 [2]: 14.8 µM

SMILES: COc1cccc2c(Nc3ccc(NC(=O)Nc4ccccc4)cc3)c3ccccc3nc12
IC50 [1]: 0.49 µM
IC50 [2]: 6.12 µM

SMILES: Cc1ccc(NC(=O)c2ccc(CN3CCN(C)CC3)cc2)cc1Nc1nccc(-c2cccnc2)n1 [IMATINIB]
IC50 [1]: 0.53 µM
IC50 [2]: > 25 µM
